B1: Osa-1-4 twister ribozyme (parent)
chain: CCGCCUAACACUGCCAAUGCCGGUCCCAAGCCCGGAUAAAAGUGGAGGGGGCGG

The variants in this data set derive from B1. Nature of the data set: self-cleavage, relative activity (ratio to wild type); higher = more cleavage; co-transcriptional. In outline:
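The 48 positions downstream of the cleavage site in a 54-nucleotide Oryza sativa twister ribozyme template were synthesised at 97 % wild-type base and 1 % of each other base. The template was transcribed in vitro at 37 °C for 2 h, with self-cleavage allowed during transcription. Reads with or without upstream sequence after deep sequencing marked cleavage status, and relative activity is fraction cleaved normalised to wild type.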
As to A28C U37C, the self-cleavage stood at 1.01.

As for A28G C52U, the self-cleavage is 0.46. The result for A28G C52A reads 0.2; that for A28G C52G, 0.32. The result for A28C G48U reads 0.07; that for A28C G48A, 0.09. For A28C G48C, the self-cleavage was 0.08.

As to A28G A29U, the self-cleavage amounted to 0.06. For the variant A28G A29G, the self-cleavage turned out to be 0.08.

Turning to A28G A29C, the self-cleavage stood at 0.02. Turning to C27U C52U, the self-cleavage is 0.37. With C27U C52G the figure was 0.25; with C27U C52A, 0.21; with A28G G19A, 0.15. For the variant A28G G19U, the self-cleavage stood at 0.08. The result for A28G G19C reads 0.05; that for A28C A8U, 0.1; that for A28C A8G, 0.17. The result for A28C A8C reads 0.09; that for A28C G35U, 0.85; that for A28C G35A, 0.81. Regarding A28C G35C, the self-cleavage worked out at 0.4. The result for A28G C33U reads 0.11; that for A28G C33A, 0.06. The result for A28G C33G reads 0.05; that for A28C C11A, 0.71. With A28C C11G, the self-cleavage was found to be 0.21. The result for A28C C11U reads 0.91; that for C27U G50C, 0.09. With C27U G50U the figure was 0.12; with C27U G50A, 0.18; with C27G U37A, 0.08. With C27G U37C, the self-cleavage was 0.1. The result for C27G U37G reads 0.16; that for C27U G34C, 0.08; that for C27U G34U, 0.15. On to C27U G34A, for which the self-cleavage was found to be 0.18. For A28C C15G, the self-cleavage came out at 0.32. The result for A28C C15A reads 0.35. For A28C C15U, the self-cleavage is 0.33. As to A28C C27A, the self-cleavage was determined as 0.09.

Take A28C C27G: the self-cleavage was found to be 0.05. As for A28C C27U, the self-cleavage came to 0.11.

In the case of A28C G34A, the self-cleavage turned out to be 0.69.

Consider A28C G34C, for which the self-cleavage came to 0.38. The result for A28C G34U reads 0.51; that for A28C C52A, 0.68. For A28C C52G, the self-cleavage is 0.93. The result for A28C C52U reads 1.01. With A28C U43A the figure was 0.72; with A28C U43G, 0.32. The result for A28C U43C reads 0.33; that for C27U U18C, 0.21; that for C27U U18G, 0.37. Regarding C27U U18A, the self-cleavage is 0.24. A28G G42C: the self-cleavage was determined as 0.07. In the case of A28G G42U, the self-cleavage was 0.04. With A28G G42A the figure was 0.1; with A28G A7C, 0.04; with A28G A7G, 0.38. The result for A28G A7U reads 0.07; that for C27U C33U, 0.13; that for C27U C33G, 0.05. The result for C27U C33A reads 0.05; that for C27U G35U, 0.19.

As to C27U G35A, the self-cleavage worked out at 0.31.

With C27U G35C, the self-cleavage amounted to 0.06. The result for A28C G51C reads 0.12; that for A28C G51A, 0.24; that for A28C G51U, 0.28.

Take A28C G30A: the self-cleavage came out at 0.04. With A28C G30U the figure was 0.04; with A28C G30C, 0.05. The result for A28G C27U reads 0.07.

Regarding A28G C27A, the self-cleavage is 0.06. The result for A28G C27G reads 0.1. As to C27U, the self-cleavage came out at 0.33.

Turning to A28C A41U, the self-cleavage worked out at 0.98. With A28C A41G, the self-cleavage was 0.82. For the variant A28C A41C, the self-cleavage is 0.91. With A28G A46G the figure was 0.5.

Take A28G A46U: the self-cleavage stood at 0.05. With A28G A46C the figure was 0.04; with A28C A36U, 1.02. Regarding A28C A36G, the self-cleavage was found to be 1. The result for A28C A36C reads 0.64; that for C27U U12G, 0.07; that for C27U U12A, 0.1. Consider C27U U12C, for which the self-cleavage worked out at 0.07.

On to A28G C26G, for which the self-cleavage amounted to 0.21.

Turning to A28G C26A, the self-cleavage came out at 0.03.

Turning to A28G C26U, the self-cleavage came to 0.11. The result for A28C G22C reads 0.08; that for A28C G22U, 0.4.

Turning to A28C G22A, the self-cleavage was determined as 0.68. As for C27U G48U, the self-cleavage was determined as 0.03. As to C27U G48A, the self-cleavage came out at 0.04.

For C27U G48C, the self-cleavage was determined as 0.05. The result for A28G reads 0.48; that for A28C, 1; that for C27U G44A, 0.08.

For the variant C27U G44C, the self-cleavage came out at 0.1. Take C27U G44U: the self-cleavage is 0.12. For the variant C27U G23A, the self-cleavage amounted to 0.07. With C27U G23C the figure was 0.03. The result for C27U G23U reads 0.03.

Regarding A28G C14A, the self-cleavage came out at 0.05.

Regarding A28G C14U, the self-cleavage is 0.11.

Regarding A28G C14G, the self-cleavage turned out to be 0.15. As to A28G A41G, the self-cleavage was 0.14. The result for A28G A41C reads 0.13; that for A28G A41U, 0.23. With C27G U43A the figure was 0.08.

For C27G U43C, the self-cleavage came out at 0.06. Consider C27G U43G, for which the self-cleavage amounted to 0.06.

Consider A28G C32G, for which the self-cleavage was determined as 0.08. As for A28G C32U, the self-cleavage stood at 0.05. The result for A28G C32A reads 0.06; that for A28C A40G, 0.68.

Consider A28C A40C, for which the self-cleavage turned out to be 0.08. The result for A28C A40U reads 0.55; that for A28C G47A, 0.2; that for A28C G47C, 0.08.

Turning to A28C G47U, the self-cleavage is 0.19. Turning to A28C C14A, the self-cleavage is 0.09. The result for A28C C14G reads 0.17; that for A28C C14U, 0.46. As for A28C C33U, the self-cleavage was 0.86.

Regarding A28C C33A, the self-cleavage was 0.12. Turning to A28C C33G, the self-cleavage stood at 0.07. Take C27U U24C: the self-cleavage amounted to 0.06.

As to C27U U24G, the self-cleavage was 0.01. The result for C27U U24A reads 0.04; that for A28G C9A, 0.04; that for A28G C9G, 0.29. The result for A28G C9U reads 0.11; that for C27U G19U, 0.05. The result for C27U G19A reads 0.08. In the case of C27U G19C, the self-cleavage was 0.04. With A28G G35C the figure was 0.09; with A28G G35U, 0.15; with A28G G35A, 0.21. With A28C G19C the figure was 0.23; with A28C G19U, 0.35; with A28C G19A, 0.79. Regarding A28G G44U, the self-cleavage amounted to 0.11. With A28G G44C the figure was 0.12; with A28G G44A, 0.1; with C27U C31U, 0.07. With C27U C31A, the self-cleavage stood at 0.02.

As for C27U C31G, the self-cleavage is 0.06. Take C27U G45C: the self-cleavage came to 0.04.

For the variant C27U G45A, the self-cleavage amounted to 0.05. C27U G45U: the self-cleavage was 0.04. As for A28G G48A, the self-cleavage was determined as 0.04. Turning to A28G G48C, the self-cleavage turned out to be 0.05.

For A28G C31G, the self-cleavage came to 0.09.

Regarding A28G C31A, the self-cleavage was 0.02. Turning to A28G C31U, the self-cleavage worked out at 0.08. Turning to A28G G47A, the self-cleavage is 0.08. With A28G G47C the figure was 0.04; with A28G G47U, 0.07; with C27G G54U, 0.12. The result for C27G G54C reads 0.04; that for A28C G23U, 0.07.

For A28C G23C, the self-cleavage stood at 0.05. The result for A28C G23A reads 0.2.

(Values after the RNAGym collection of RNA variant scans (doi:10.1002/anie.201605470).)
